Bioassay records: PubChem, Broad Institute
MITF act = MITF TRPM1 promoter activation in melanoma cells; AID 588334; SK-MEL-5 TRPM1-promoter luciferase, 24 h; % of positive control, neutral wells = 0; activation, % at 12.5 µM; 300,000 compounds, 0.75% hits;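 active = mean activation of at least 80% with every replicate also reaching 80%; inconclusive = mean reaches 80% but some replicate falls short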
HSF-1 act = increases HSF-1 driven luciferase reporter signal; NIH3T3-HGL HSF-1 luciferase reporter, MG132, 8 h; 100% = twice DMSO control signal; activation, % at 9 µM; 300,000 compounds, 1.7% hits; AID 504408;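 active = mean replicate activation of at least 50% with a set share of replicates each reaching 50%; inconclusive = only one of those two conditions met; inactive = mean below 50% and too few replicates reaching it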
SR-BI DiI inh = blocks mouse SR-BI lipid uptake from DiI-HDL; 320,000 compounds, 0.96% hits; Q61009; ldlA[mSR-BI] CHO cells, DiI-HDL uptake fluorescence, 3 h; inhibition, % at 12.5 µM; AID 488896;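 active = mean replicate inhibition of at least 70% and a set share of replicates each scoring 70 or more; inconclusive = meets just one of the two criteria; inactive = fails both criteria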
Target sequence (Q61009 whole entry, looked up): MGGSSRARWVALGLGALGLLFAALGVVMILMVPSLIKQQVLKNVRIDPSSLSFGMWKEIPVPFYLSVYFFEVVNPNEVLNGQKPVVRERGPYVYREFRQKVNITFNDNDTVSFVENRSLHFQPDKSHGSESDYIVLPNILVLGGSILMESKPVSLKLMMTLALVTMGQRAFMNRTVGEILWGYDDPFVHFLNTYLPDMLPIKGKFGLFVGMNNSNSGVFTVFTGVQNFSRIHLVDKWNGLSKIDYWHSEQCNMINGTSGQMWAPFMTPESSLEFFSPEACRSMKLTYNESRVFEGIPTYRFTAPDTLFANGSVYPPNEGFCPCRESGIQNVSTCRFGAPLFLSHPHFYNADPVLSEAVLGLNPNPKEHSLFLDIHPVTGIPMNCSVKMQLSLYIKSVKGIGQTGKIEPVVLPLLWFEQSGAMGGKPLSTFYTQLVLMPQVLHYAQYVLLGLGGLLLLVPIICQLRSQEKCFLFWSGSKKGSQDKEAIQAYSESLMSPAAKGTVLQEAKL
Wnt bcat act = activates Wnt/beta-catenin signaling in a reporter cell assay. activator, plate reader. activation, % at 9.35 µM. 300,000 compounds, 1.2% hits. AID 743398; in the data active = activation above about 30%, passing the limit was not always enough; inconclusive = no clear call, values can overlap the other calls
SR-BI DiI-HDL act = SR-BI HDL lipid transfer activation; activation, % at 12.5 µM; AID 504775; CHO ldlA[mSR-BI] cells, DiI-HDL uptake fluorescence, 3 h; 100 = double the neutral-control signal; 320,000 compounds, 0.096% hits;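 active = mean replicate activation of at least 60% and every replicate at or above 60%; inconclusive = mean or all-replicate condition met, but not both; inactive = mean below 60% and not all replicates reaching 60%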
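Material – SR-BI-overexpressing, LDLR-lacking CHO cells · Medium – BSA-supplemented, HEPES-buffered Ham's F12, pH 7.4 · Doses – single concentration · Times – compound with DiI-HDL co-incubation, 3 h at 37 °C · Measured by – bottom-read fluorescence, 550/595 nm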
Each line names hits and unclear results; the compound was inactive in the other large screens. Sampled rows, rich in hits. Any-hit rate of the full collection: about 3.6%.

NC1(C(=O)O)CCCc2ccc(N(CCCl)CCCl)cc21 (stereo not drawn)	none (no result: HSF-1 act)
CCc1ccc(-c2nn(Cc3ccccc3)cc2C=O)cc1	HSF-1 act 102
CCc1ccc(N2C(=O)NC(=O)C(Cc3ccc(OC)cc3OC)C2=O)cc1 (stereo not drawn)	SR-BI DiI inh 84 (no result: Wnt bcat act)
CCN(CC)c1ccc(N=Cc2c(O)n(CCc3ccc(OC)c(OC)c3)c(=O)[nH]c2=O)cc1	none
Cc1ccc2nc3c(cc2c1)CC1(C(=O)N(C)C(=O)N(C)C1=O)C1CCCCN31 (stereo not drawn)	HSF-1 act 81 (no result: MITF act)
Cc1ccc2nc3c(cc2c1)CC1(C(=O)N(C)C(=O)N(C)C1=O)C1COCCN31 (stereo not drawn)	none (no result: MITF act, Wnt bcat act)
CN1CCN(c2cccc3c2C(=O)c2ccccc2C3=O)CC1	none
CN1CCN(c2ccc3c(c2)S(=O)(=O)c2ccccc2C3=O)CC1	MITF act 93
Cn1c(O)c(C2=NNC(c3ccc(Cl)cc3)C2)c(=O)n(C)c1=O (stereo not drawn)	HSF-1 act inconclusive (no result: MITF act)
CCOc1ccc(C2CC(c3c(O)n(C)c(=O)n(C)c3=O)=NN2)cc1 (stereo not drawn)	Wnt bcat act 30 (no result: MITF act)
O=C1NCCCCC1(Cl)Cl	none (no result: HSF-1 act)
O=c1c2ccccc2[nH]c(=S)n1-c1ccc2c(c1)OCCO2	Wnt bcat act 37 (no result: MITF act)
CC1Oc2cc3c(-c4c(O)cc(O)c5c(O)c6c(cc45)OC(C)C(C)C6=O)c(O)cc(O)c3c(O)c2C(=O)C1C (stereo not drawn)	SR-BI DiI inh 80 (no result: Wnt bcat act)
COc1ccc(C2c3c(nc(C)[nH]c3=O)Oc3c2c(=O)oc2ccccc32)cc1 (stereo not drawn)	Wnt bcat act 36 (no result: MITF act, SR-BI DiI inh, SR-BI DiI-HDL act)
CCN(CC)c1ccc(N=Cc2c(O)n(-c3cc(OC)ccc3OC)c(=O)[nH]c2=O)cc1	SR-BI DiI inh 91
Cc1cccc(NP(=O)(Oc2ccccc2)Oc2ccccc2)c1C	SR-BI DiI inh 76
COc1ccc(NC2=NC(C)(C)CS2)cc1	MITF act 95
O=Cc1cn(Cc2c(F)cccc2Cl)nc1-c1ccccc1	none
COc1ccc(CCN(C)Cc2ccc(F)cc2F)cc1OC	Wnt bcat act 34
COC1/C=C/C=C(\C)Cc2cc(O)c(Cl)c(c2)N(C)C(=O)CC(OC(=O)C(C)C)C2(C)OC2C(C)C2CC1(O)NC(=O)O2 (stereo not drawn)	none
CCCCn1nnnc1C(c1ccnc2ccccc12)N1CCC2(CC1)C(=O)NCN2c1ccccc1 (stereo not drawn)	none (no result: MITF act, HSF-1 act, SR-BI DiI inh, SR-BI DiI-HDL act)
COc1ccc(C2C([N+](=O)[O-])=C(N)Oc3c2c(=O)oc2ccccc32)cc1 (stereo not drawn)	none (no result: MITF act, SR-BI DiI inh, Wnt bcat act, SR-BI DiI-HDL act)
CCN(CC)c1ccc(CN(C)CCc2ccc(OC)c(OC)c2)cc1	none (no result: Wnt bcat act)
COC(=O)C1=C(c2ccc(F)cc2OCc2ccccc2)C[C@@H]2CC[C@H]1N2C(=O)NCCCc1ccccc1	none (no result: HSF-1 act)
Cc1cc([N+](=O)[O-])c(Cl)cc1NC(=O)C(C)C	none
CC(C)(O)C(=O)Nc1ccc([N+](=O)[O-])c(C(F)(F)F)c1	none (no result: HSF-1 act)
C=CCC1(Cc2ccsc2)C(=O)NC(=O)NC1=O	none (no result: HSF-1 act)
CS(=O)(=O)N1Cc2ccccc2-n2nncc2C1	none (no result: HSF-1 act)
NNCc1ccccc1	none (no result: HSF-1 act)
COc1ccc(C(=O)C2CCCN(Cc3ccc(C)s3)C2)c(OC)c1 (stereo not drawn)	HSF-1 act 63
CNc1cc(Cl)c2nonc2c1[N+](=O)[O-]	HSF-1 act 168
COC(=O)C1=C(C)NC(=S)NC1c1ccc(N(CCCl)CCCl)cc1Cl (stereo not drawn)	SR-BI DiI inh 85 (no result: MITF act, HSF-1 act)
COc1cc2c(cc1OC)CN(c1ccc([N+](=O)[O-])c(C(F)(F)F)c1)CC2	HSF-1 act 121
COC(=O)C1CC(OC(C)=O)C(=O)[C@H]2C1(C)CC[C@H]1C(=O)OC(c3ccoc3)CC12C (stereo partly drawn)	none (no result: MITF act, HSF-1 act, SR-BI DiI inh, SR-BI DiI-HDL act)
COc1cccc(C2C([N+](=O)[O-])=C(N)Oc3c2c(=O)oc2ccccc32)c1 (stereo not drawn)	HSF-1 act 59 (no result: MITF act)
CCC(C)(O)C(=O)OC1C(=O)OC2CC3C(C)=CC(O)C(O)C3(C)C3C4(O)OCC23C1C(C)C4O (stereo not drawn)	none (no result: MITF act, HSF-1 act, SR-BI DiI inh, SR-BI DiI-HDL act)
O=C1C(=O)N(c2ccccc2)P(=O)(N(CCCl)CCCl)N1c1ccccc1	MITF act 99, Wnt bcat act 37 (no result: HSF-1 act)
COc1ccc(NC2=NCC(C)S2)cc1 (stereo not drawn)	none
